Compounds with a hit are over-represented: about 1.9% of the library has one in this group of screens.
NPY1 pot ag: NPY-Y1 receptor potentiators or agonists, primary screen, cell-based. 220,000 compounds, 0.37% hits. Neuropeptide Y receptor type 1 (Homo sapiens), P25929. activation, % at 3.6 µM. NPY-Y1 expressing cells, potentiator/agonist activation. AID 1304, 2008; in the data active = activation above about 33%, passing the limit was not always enough;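 note: cells stimulated with NPY at EC10 then isoproterenol at EC100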
Target sequence (P25929 whole entry, looked up): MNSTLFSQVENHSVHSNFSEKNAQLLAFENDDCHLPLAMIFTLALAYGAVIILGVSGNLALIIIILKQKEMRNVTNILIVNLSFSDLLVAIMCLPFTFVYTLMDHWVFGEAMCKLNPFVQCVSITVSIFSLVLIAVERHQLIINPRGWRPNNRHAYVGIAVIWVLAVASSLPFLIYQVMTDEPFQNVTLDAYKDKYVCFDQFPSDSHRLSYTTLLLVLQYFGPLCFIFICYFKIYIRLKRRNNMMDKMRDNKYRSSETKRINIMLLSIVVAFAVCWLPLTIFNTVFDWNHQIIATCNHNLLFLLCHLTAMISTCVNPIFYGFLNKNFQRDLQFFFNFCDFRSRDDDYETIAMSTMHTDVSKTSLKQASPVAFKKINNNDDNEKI
NPY Y2 blocker: NPY-Y2 receptor antagonists, primary screen, cell-based; inhibition, % at 2.7 µM; Neuropeptide Y receptor type 2 (Homo sapiens), P49146; AID 793, 2007; 140,000 compounds, 0.99% hits; NPY-Y2 expressing cells, antagonist mode; in the data active = inhibition above about 17%
NPY2 pot ag: NPY-Y2 potentiators or agonists, primary screen, cell-based | Neuropeptide Y receptor type 2 (Homo sapiens), P49146 | cells expressing NPY-Y2, potentiator/agonist read-out | activation, % at 3.6 µM | 220,000 compounds, 0.45% hits; in the data active = activation above about 27%;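 note: cells stimulated with NPY near EC25 plus isoproterenol at EC100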
NPY Y1 blocker: NPY-Y1 receptor antagonists, primary screen, cell-based; Neuropeptide Y receptor type 1 (Homo sapiens), P25929; HEK293-CNG Y1 cells, membrane potential fluorescence; NPY at EC95, then isoproterenol; inhibition, % at 3.6 µM; 200,000 compounds, 1% hits; AID 1040, 2008;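 active = inhibition above the campaign mean inhibition of all tested compounds plus 3 SD, cut at about 20% in these data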
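Test system – HEK293 Y1/CNG channel cell line · Also added – NPY agonist 25 nM, then isoproterenol 1 µM plus Ro 20-1724 25 µM · Compound dosing – one concentration, 3.6 µM, in 0.4% DMSO · Schedule – compound incubation 1 h at room temperature, readout 45 min post-stimulation · Technique – fluorescence, membrane potential probe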
NPY1 antag ctr: NPY-Y1 receptor antagonists, selectivity check, counter-screen for NPY-Y2 antagonist project, cell-based; shares compounds with NPY Y2 blocker; cell-based NPY-Y1 antagonism counterscreen; inhibition, % at 3.6 µM; 710 compounds, 19% hits; AID 1256, 2008; in the data active = inhibition above about 20%;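 note: cells challenged with NPY then isoproterenol with cAMP sensed through a CNG channel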
NPY2 antag conf: NPY-Y2 receptor antagonists, retest of hits, confirmation, HEK293-CNG cells, membrane potential fluorescence, triplicate; 710 compounds, 32% hits; AID 1257, 2008; inhibition, % at 2.8 µM; shares compounds with NPY Y2 blocker; HEK293 NPY-Y2 CNG channel;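 active = mean inhibition of triplicate wells above the hit cutoff set in the primary screen, cut at about 17% in these data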
A number is an active result; – = inactive; · = no result given.

SMILES	NPY1 pot ag	NPY Y2 blocker	NPY2 pot ag	NPY Y1 blocker	NPY1 antag ctr	NPY2 antag conf
COc1cccc(C(=O)N/N=C/C(Br)=C/c2ccccc2)c1	–	–	–	–	·	·
COC(=O)c1[nH]c(C)c(/C(O)=C2\C(=O)C(=O)N(CCN3CCOCC3)C2c2ccco2)c1C (stereo not given)	–	·	–	·	·	·
O=C(NC(Nc1nc2ccc([N+](=O)[O-])cc2s1)(C(F)(F)F)C(F)(F)F)c1cccnc1	48	18	33	–	–	–
CCOC(=O)c1ccc(N2C(=O)c3n[nH]c(-c4ccco4)c3C2c2ccc([N+](=O)[O-])cc2)cc1 (stereo not given)	–	26	–	–	22	–
COc1cccc(NC(=O)c2cc([N+](=O)[O-])ccc2NCc2cccnc2)c1	–	–	–	–	·	·
CCSc1nc2ccc(OC)cc2cc1C#N	–	21.5	–	–	–	20.2
COc1ccc(S(=O)(=O)N2CCC(n3cnc4cc(C(F)(F)F)ccc43)CC2)cc1	–	–	–	–	·	·
Cc1cc(NC(=O)CSc2nc(-c3ccccc3)nc3c2c(=O)n(C)c(=O)n3C)no1	–	·	–	–	·	·
CC1CCCCC1NC(=O)c1ccc(S(=O)(=O)NCc2ccco2)cc1 (stereo not given)	–	17	–	–	–	–
CCOC(=O)N1CCN(CC(O)COc2ccccc2C(C)CC)CC1 (stereo not given)	–	–	–	–	·	·
COc1ccc(C2N(S(=O)(=O)c3ccccc3)CCN2S(=O)(=O)c2ccc(C)cc2)cc1 (stereo not given)	–	–	–	–	·	·
CN1CCN(C(=S)C(=O)Nc2ccc(Br)cc2)CC1	–	·	–	–	·	·
Cc1nc(Cl)sc1C(=O)Nc1cccc(Cl)c1C	–	–	–	–	·	·
O=c1c2ccccc2cnn1Cc1n[nH]c(=S)n1-c1ccc(Cl)cc1	–	28	–	–	–	–
OCCCNc1nc(-c2ccccc2)nc2c1oc1ccccc12	–	·	–	·	·	·
CCOC(=O)c1c(NC(=O)C2CCCCC2C(=O)O)sc2c1CCCCC2 (stereo not given)	–	·	–	–	·	·
CN(C)CC1CCCCC1OC(=O)c1ccc(Br)cc1 (stereo not given)	–	·	–	–	·	·
CN(C)S(=O)(=O)N(CC(=O)Nc1ccc(F)c(F)c1)c1ccccc1	–	–	–	–	·	·
COc1ccccc1NC(=O)CSc1nc2c(sc3ccccc32)c(=O)n1CCN(C)C	–	·	–	–	·	·
CCN(CC)c1nc2cc(OC)ccc2cc1C#N	–	23.2	–	–	–	–
CC1CCCC(NC(=O)COC(=O)CCc2ccccc2)C1C (stereo not given)	–	·	–	–	·	·
COc1ccc(CCNC(=O)c2sc3ccccc3c2Cl)cc1OC	–	26	–	–	–	–
C=CCNC(=O)c1onc(CSc2ccccc2F)c1C(=O)O	–	18	–	–	–	–
CC1=C(C(=O)OCc2ccc3c(c2)OCO3)C(c2ccc(F)cc2)NC(=O)N1 (stereo not given)	–	24	–	–	–	–
Oc1cccc(-c2nc3ccc4ccccc4c3c3c2CCC3)c1	–	30.0	–	–	–	31.5
SMILES	NPY1 pot ag	NPY Y2 blocker	NPY2 pot ag	NPY Y1 blocker	NPY1 antag ctr	NPY2 antag conf
Cc1ccc(-c2cc(C(=O)NCc3ccc4c(c3)OCO4)no2)cc1	–	17.6	–	–	–	–
Cc1ccc(NC(=O)C(=O)NCCOc2ccc(Cl)cc2)c(C)c1	–	21	–	–	–	20
CC(C)c1ccc(/C=C/C(=O)NC(=S)Nc2ccc(CN3CCOCC3)cc2)cc1	–	21	–	–	25	72
O=C(Nc1cc(C(F)(F)F)ccc1-n1cncn1)c1ccc(-c2ccccc2)cc1	–	–	–	–	·	·
CCC(C)(C)NC(=O)c1ccc2c(c1)OCCO2	–	·	–	–	·	·
COc1ccc(NC(=O)[C@@H](NC(=O)c2ccccc2F)C(C)C)cc1S(=O)(=O)N1CCOCC1	–	·	–	–	·	·
CCc1ccc(Nc2ncc3c(n2)CC(C)(C)CC3=O)cc1	–	·	–	·	·	·
CCOc1ccc(-n2cc(-c3ccc(OC)c(OC)c3)[nH]c2=S)cc1	–	·	–	–	·	·
Cc1ccccc1C(=O)c1cccn1CC(=O)NCCN1CCN(c2cccc(C)c2C)CC1	–	21.4	–	–	–	24.6
O=C(/C=C/c1ccc2c(c1)OCO2)NCCSCc1cccc(Cl)c1	–	18	–	–	–	–
COc1ccc(-c2csc(N(CCCN3CCOCC3)C(=O)c3ccco3)n2)cc1	–	18	–	–	–	–
Cc1cccc(NC(=O)CSc2nc3ccccc3o2)c1	–	22	–	–	–	–
C/C(=N\NC(=O)c1ccccc1[N+](=O)[O-])c1ccc(Br)s1	–	·	–	–	·	·
CCCCSc1nnc(-c2ccc(C)cc2)c2ccccc12	–	18	–	–	–	–
Cc1ccc([N+](=O)[O-])cc1NC(=O)c1ccc(-c2ccccc2)cc1	–	22	–	–	–	–
O=C(CN1c2ccccc2Sc2ccccc21)NNC(=S)Nc1ccc(Cl)cc1	–	·	–	·	·	·
CC1=CC(C)(C)N(S(=O)(=O)c2ccc(C)cc2)c2ccccc21	–	20	–	–	31	26
COc1ccc(C(=O)Nc2ccc(NS(=O)(=O)c3ccccc3)cc2)cc1OC	–	·	–	·	·	·
Cc1ccc(NC(=S)/N=C(\N)Nc2nc(C)c3cc(C)ccc3n2)c(C)c1	–	18	–	–	–	20
COc1ccc(-c2noc(CSc3nc(-c4ccccc4)cc(=O)[nH]3)n2)cc1	–	25	–	–	–	–
C=CCn1c(SCC(=O)N2CCc3ccccc3C2)nc2sc(C)c(C)c2c1=O	–	19	–	–	–	–
Cc1nc(-c2ccccc2)sc1-c1nc(-c2ccncc2)ncc1S(=O)(=O)c1ccccc1	–	–	–	–	·	·
CCN(CC)CC(=O)Nc1cccc2c1C(=O)c1ccccc1C2=O	–	·	–	–	·	·
O=S(=O)(c1ccc(Cl)cc1)N1CCC(O)(CN2CCN(Cc3ccccc3)CC2)CC1	–	·	–	–	·	·
COc1ccc(OS(=O)(=O)c2c(C)noc2C)cc1	–	·	–	·	·	·
CC(O)CN1C(=O)C(CC(=O)Nc2ccc(Cl)cc2)SC1=Nc1ccccc1 (stereo not given)	–	–	–	–	·	·
O=C(/C=C/c1ccc2c(c1)OCO2)NCCSCc1ccc(Cl)cc1Cl	–	19	–	–	–	–
